Test results published in ChEMBL document CHEMBL4261510, “Synthesis of novel inhibitors of α-amylase based on the thiazolidine-4-one skeleton containing a pyrazole moiety and their configurational studies” (Medchemcomm, 2017).

Legend:
[1] = biological target: Alpha amylase (Homo sapiens) (UniProt P0DUB6); assay: Inhibition of human alpha-amylase at 200 ug/ml using starch as substrate preincubated for 30 mins by 3,5-dinitrosalicylic acid color reagent based assay relative to control
In short: (§1)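 Test samples were prepared as a DMSO stock of 10 mg/10 mL and assayed at 50, 100 and 200 μg mL–1. Enzyme was at 1 unit per mL in 20 mM sodium phosphate, pH 6.9. Sample and enzyme were incubated 30 min at 25 °C. DNSA colour reagent was added, then heated 15 min at 85 °C and read at 595 nm. Soluble potato starch (0.5–1% w/v) was the substrate. Inhibition % was taken against a DMSO control, with blanks correcting background.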

[2] = biological target: Alpha amylase (Homo sapiens) (UniProt P0DUB6); assay: Inhibition of human alpha-amylase at 100 ug/ml using starch as substrate preincubated for 30 mins by 3,5-dinitrosalicylic acid color reagent based assay relative to control; in short: as §1
[3] = biological target: Alpha amylase (Homo sapiens) (UniProt P0DUB6); assay: Inhibition of human alpha-amylase at 50 ug/ml using starch as substrate preincubated for 30 mins by 3,5-dinitrosalicylic acid color reagent based assay relative to control; in short: as §1

Chain of Alpha amylase (Homo sapiens) (P0DUB6 whole entry, looked up): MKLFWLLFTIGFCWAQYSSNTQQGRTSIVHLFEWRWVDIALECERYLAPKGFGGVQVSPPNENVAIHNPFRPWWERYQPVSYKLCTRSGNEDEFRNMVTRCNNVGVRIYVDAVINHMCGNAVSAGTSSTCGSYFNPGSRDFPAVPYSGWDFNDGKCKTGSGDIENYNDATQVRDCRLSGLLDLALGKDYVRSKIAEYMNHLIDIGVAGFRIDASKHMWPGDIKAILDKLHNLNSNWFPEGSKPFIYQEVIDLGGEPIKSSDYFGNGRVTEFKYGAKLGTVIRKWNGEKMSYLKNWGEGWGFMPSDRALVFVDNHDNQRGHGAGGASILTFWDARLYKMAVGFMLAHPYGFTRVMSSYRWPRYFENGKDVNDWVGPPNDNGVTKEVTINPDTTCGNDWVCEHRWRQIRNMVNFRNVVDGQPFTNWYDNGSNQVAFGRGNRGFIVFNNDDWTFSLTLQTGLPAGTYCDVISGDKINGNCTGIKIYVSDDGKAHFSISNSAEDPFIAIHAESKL

SMILES	inhibition [1]	inhibition [2]	inhibition [3]
COc1ccc(-c2nn(-c3ccccc3)cc2/C=C2\S/C(=N\c3ccc(C)cc3)NC2=O)cc1	92.2%	90%	75.9%
Cc1ccc(/N=C2/NC(=O)/C(=C/c3cn(-c4ccccc4)nc3-c3ccc(C)cc3)S2)cc1	84%	83.7%	79.2%
Cc1ccc(/N=C2/NC(=O)/C(=C/c3cn(-c4ccccc4)nc3-c3ccc(Cl)cc3)S2)cc1	75%	81.1%	50.9%
C[C@H]1O[C@H](O[C@H]2[C@H](O)[C@@H](O)[C@@H](O[C@H]3[C@H](O)[C@@H](O)C(O)O[C@@H]3CO)O[C@@H]2CO)[C@H](O)[C@@H](O)[C@@H]1N[C@H]1C=C(CO)[C@@H](O)[C@H](O)[C@H]1O (some centres undefined)	63.7%	53.8%	48.6%
Cc1ccc(/N=C2/NC(=O)/C(=C/c3cn(-c4ccccc4)nc3-c3ccc(F)cc3)S2)cc1	78%	81.6%	77.1%
Cc1ccc(/N=C2/NC(=O)/C(=C/c3cn(-c4ccccc4)nc3-c3ccc(Br)cc3)S2)cc1	97.4%	72.9%	52.1%
Cc1ccc(/N=C2/NC(=O)/C(=C/c3cn(-c4ccccc4)nc3-c3ccc([N+](=O)[O-])cc3)S2)cc1	58%	88.2%	65.1%
Cc1ccc(/N=C2/NC(=O)/C(=C/c3cn(-c4ccccc4)nc3-c3ccccc3)S2)cc1	84.3%	81.6%	48.1%
